Source: paper PMC8969127 (Molecular Pharmacology, 2022)
Entries after “also recorded” stand apart in the source; their conditions may differ. Like-named read-outs stand apart in the source and are kept apart here.

Key:
[1] = target: T1, CatSper (Homo sapiens, UniProt Q7RTX7+Q86XQ3+Q8NEC5+Q96P56); assay: Human sperm calcium influx assay, activation; type: cell-based; conditions: for Emax: read-out: Emax, %, Steroid Alone; for effect on [Ca2+]i as activator: concentrations up to 10 µM
Method in brief: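 Semen from healthy donors was liquefied at 37 °C, washed twice in low pH/low K+ buffer (pH 6.7, 0.2 mM CaCl2), then loaded with 10 µM Fluo-4-AM plus 1 mM probenecid, 30 min, room temperature, dark. On FLIPR, buffer was added first, then openers 2 min later. Fluorescence was read for 7 min at 2-s intervals. EC50 came from 8-point, 3-fold dilutions in duplicate, peak height, four-parameter fit. Emax is relative to 3 µM progesterone. Activators were retested with 30 µM mibefradil.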

[2] = target: T1, CatSper; conditions: read-out: EC50, patch-clamp electrophysiology; ref Lishko et al., 2011; cited from earlier work
[3] = target: T1, CatSper; conditions: read-out: EC50, rapid-mixing calcium fluorimetry; ref Strunker et al., 2011; cited from earlier work
[4] = target: T1, CatSper; type: cell-based; conditions: for IC50: human sperm
[5] = target: T1, CatSper; assay: Activator concentration-response curves in the presence of increasing inhibitor; type: cell-based
Method in brief: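 Washed human donor sperm in low pH/low K+ buffer (pH 6.7) were loaded with 10 µM Fluo-4-AM plus 1 mM probenecid, 30 min, room temperature, dark. FLIPR read: ex 470–495/em 515–575 nm. Activator concentration-response curves were run with increasing concentrations of competitive antagonist, added 2 min before the activator. Activator EC50 values were taken from maximal peak height (four-parameter fit). pKB came from Schild regression.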

[6] = tested on: human sperm; assay: Computer-assisted sperm analysis; type: cell-based; conditions: CASA, human sperm, up to 30 µM
Method in brief: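 Donor semen was liquefied ≥40 min at 37 °C, then swim-up in HAM's F10 for 1 h at 37 °C, 5% CO2. Cells were adjusted to 10x10^6/mL and capacitated in HAM's F10 with 5% BSA and 15 mM NaHCO3 at 37 °C, 5% CO2, with test compound or DMSO. HAM was induced with 100 nM progesterone or 100 nM PGE1. CASA at 37 °C used ≥10 fields, ≥200 cells. Motility classes came from VAP/VSL/VCL-derived LIN and STR, normalized to vehicle controls, ≥3 experiments.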

[7] = pEC50, calcium influx, Steroid Alone, human sperm, mean ±SD
[8] = KB, Leff-Dougall analysis, averaged across the activators, PROG, PGE1 and l-sirenin
[9] = Leff-Dougall pKB, opener PGE1, from IC50, mean ± SD
[10] = Leff-Dougall pKB, opener PROG, from IC50, mean ± SD
[11] = Leff-Dougall pKB, opener l-Sirenin, from IC50, mean ± SD
[12] = pIC50, inhibition of PGE1-induced calcium influx, opener 10 nM PGE1 (EC80), mean ±SD
[13] = pIC50, inhibition of l-sirenin-induced calcium influx, opener 3 µM l-sirenin (EC80), mean ±SD
[14] = Schild pKB, opener PGE1, mean ± standard error
[15] = Schild pKB, opener PROG, mean ± standard error
[16] = Schild pKB, opener l-Sirenin, mean ± standard error
[17] = average pKB, Schild analysis, averaged across the activators, PROG, PGE1 and l-sirenin, mean ±SD

EC50 [1, 7] [µM]	Emax [1] [%]	Kb [4, 8] [µM]	Kb [4, 9] [µM]	Kb [4, 10] [µM]	Kb [4, 11] [µM]	IC50 [4, 12] [µM]	IC50 [4, 13] [µM]	Kb [5, 14] [µM]	Kb [5, 15] [µM]	Kb [5, 16] [µM]	Kb [5, 17] [µM]	Compound	effect on total and progressive sperm motility [6]	effect on [Ca2+]i as activator [1]	other results
0.00372	111	–	–	–	–	–	–	–	–	–	–	CC(=O)[C@H]1CC[C@H]2[C@@H]3CCC4=CC(=O)CC[C@]4(C)[C@H]3CC[C@]12C [compound 1, progesterone]	–	–	EC50 ([1]; EC50, increase of [Ca2+]i in human sperm): 0.0037 µM; time at which the calcium signal peaked ([1]; then decayed slowly for up to 300 seconds): ~100 s; EC50 [2]: 0.0077 µM; EC50 [3]: 0.042 µM
> 10	17	1.6	1	0.692	6.31	9.77	6.17	4.17	0.646	6.03	2.51	CC(=O)O[C@]1(C(C)=O)CC[C@H]2[C@@H]3C[C@H](C)C4=CC(=O)CC[C@]4(C)[C@H]3CC[C@@]21C [compound 4, medroxyprogesterone acetate]	reduced total and progressive motility at 30 µM but not at lower concentrations	–	effect on [Ca2+]i as activator ([1]; listed as MPA): little effect on [Ca^2+]i; also recorded: negligible activity; Kb ([4]; mean pKB, Leff-Dougall analysis, averaged across the activators, PROG, PGE1 and l-sirenin, mean ±SD): 1.66 µM
–	–	5.1	6.03	3.47	6.46	57.5	61.7	724	4.17	15.1	36.3	C[C@]12CCC(=O)C=C1CC[C@@H]1[C@@H]2[C@@H](O)C[C@]2(C=O)[C@@H](C(=O)CO)CC[C@@H]12 [compound 6, aldosterone]	no significant effect	did not increase [Ca^2+]i; also recorded: negligible activity	–

Compound	EC50 [1, 7] [µM]	Emax [1] [%]	Kb [4, 8] [µM]	Kb [4, 9] [µM]	Kb [4, 10] [µM]	Kb [4, 11] [µM]	IC50 [4, 12] [µM]	IC50 [4, 13] [µM]	Kb [5, 14] [µM]	Kb [5, 15] [µM]	Kb [5, 16] [µM]	Kb [5, 17] [µM]	effect on total and progressive sperm motility [6]	effect on [Ca2+]i as activator [1]	other results
C#C[C@]1(O)CC[C@H]2[C@@H]3CCC4=CC(=O)CC[C@@H]4[C@H]3CC[C@@]21CC [compound 5, levonorgestrel]	–	15	4.5	3.16	3.39	8.51	30.2	81.3	437	0.158	56.2	15.8	no significant effect	negligible activity	EC50 [1]: > 10 µM
